This is a sample that favours compounds with a hit; in the whole collection about 1.8% have one here.
procasp3 activ = activates human procaspase-3 | activation, % at 8.5 µM | P42574 | recombinant procaspase-3 D3A, Ac-DEVD-pNA absorbance 405 nm | AID 463141 | 330,000 compounds, 0.11% hits;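 active = activation above the mean of all tested compounds plus 3 SD, cut at about 21% in these data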;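 also: 0% = DMSO alone and 100% = DMSO wells spiked with extra 5 µM PC-3 D3A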
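Assay system – Procaspase-3 D3A mutant, all three cleavage aspartates alanine · Controls – DMSO-only low control, 5 µM PC-3 D3A high control · Schedule – 1 h compound preincubation, 2 h substrate hydrolysis at 25 °C · Signal – 405 nm absorbance of p-nitroaniline, reads at 0 and 120 min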
GSTO1 counter = GSTO1 inhibition, counter-screen for RBBP9 inhibitors; P78417; recombinant GSTO1, activity-based probe fluorescence polarization; inhibition, % at 5.96 µM; 300,000 compounds, 1.1% hits;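 active = inhibition above the campaign mean inhibition plus 3 SD, cut at about 35% in these data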;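 also: 0% = GSTO1-1 with DMSO and 100% = wells lacking GSTO1-1 enzyme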
ZTA counter = counter-screen for EBNA-1 inhibitors: inhibitors of Epstein-Barr virus ZTA | P03206 | ZTA-DNA binding, fluorescence polarization | inhibition, % at 11 µM | 320,000 compounds, 0.15% hits | AID 2234; in the data active = inhibition above about 33%
proCasp7 act = counter-screen: procaspase-7 (human) activation; P55210; recombinant procaspase-7, Ac-DEVD-pNA absorbance 405 nm; D23A/D198A/D206A triple mutant, cannot self-cleave; scale: DMSO 0, 5 µM enzyme 100; activation, % at 8.5 µM; 330,000 compounds, 0.093% hits;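 active = percent activation above the screen-wide mean plus 3 SD, cut at about 25% in these data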
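System: Uncleavable procaspase-7 mutant enzyme; Amount: 2 µM procaspase-7 mutant as dispensed; Schedule: 1 h compound preincubation, 2 h substrate cleavage, 25 °C; Measured by: 405 nm absorbance of p-nitroaniline; Evaluation: percent activation from buffer-corrected 0–120 min absorbance change; Control set: low DMSO alone, high DMSO plus 5 µM PC-7.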
EBNA-1 inh = blocks EBNA-1 binding to DNA. EBNA-1 DNA binding, fluorescence polarization. inhibition, % at 14.8 µM. 300,000 compounds, 0.34% hits; in the data active = inhibition above about 28%
Apaf1 inhib = human Apaf-1 inhibition; O14727; 330,000 compounds, 0.71% hits; inhibition, % at 20 µM; reconstituted apoptosome caspase-3 activity, DEVD-Rh110 fluorescence; active = inhibition of at least 40% at 20 µM;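 also: plate controls were DMSO wells for no effect and DEVD-CHO caspase inhibitor wells for full effect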
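System: reconstituted apoptosome with Apaf-1, cytochrome c, caspase-9, procaspase-3, dATP; Signal: Rh110 fluorescence intensity; Schedule: 30 min compound preincubation, 50 min activation, room temperature; Reagent: cytochrome c trigger plus (Z-DEVD)2-Rh110 caspase-3 substrate.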
PC3 dual counter = counter-screen: procaspase-3 (human) activation | shares compounds with proCasp7 act | recombinant PC-3 D3A, Ac-DEVD-pNA absorbance 405 nm; aspartates 9, 28, 175 changed to alanine; 100% = enzyme control | activation, % at 8.5 µM | 290 tested, under 10 active | AID 493114;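 active = mean percent activation across triplicates above a set limit taken from the earlier primary procaspase-3 screen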;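 also: 0% = DMSO wells and 100% = DMSO wells with 5 µM added PC-3 D3A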
Procasp7 act = activates human procaspase-7, confirming dual procaspase activators; shares compounds with proCasp7 act; recombinant procaspase-7, Ac-DEVD-pNA absorbance 405 nm; D23A/D198A/D206A mutant that cannot self-cleave; activation, % at 8.5 µM; 290 tested, under 10 active; AID 493115;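 active = mean activation above a set limit carried over from the earlier primary screen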;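 also: 0% = DMSO only and 100% = DMSO with added 5 µM PC-7 enzyme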
Active calls of the source: *; x = not tested or not shown.

SMILES | procasp3 activ | GSTO1 counter | ZTA counter | proCasp7 act | EBNA-1 inh | Apaf1 inhib | PC3 dual counter | Procasp7 act
Fc1ccc(C2CC(c3ccco3)=NN2c2ccccc2)cc1 (configuration not stated) | 32* | 2 | -14 | 36* | -5 | 11 | -29 | -36
Cn1c2ccccc2c(=O)c2ccc(C#Cc3ccccn3)cc21 | 8 | 6 | 1 | 27* | -14 | 19 | -30 | -37
Nn1c(-c2ccc(F)cc2)nc2ccccc2c1=O | 7 | 1 | 8 | 13 | -8 | 2 | x | x
CC(C)=CCc1c(O)cc2c(c1O)C(=O)CC(c1ccccc1)O2 (configuration not stated) | 9 | -7 | -20 | -3 | 4 | -5 | x | x
COc1cccc(C(=O)NNC(=O)c2ccccc2)c1 | x | x | x | x | x | -1 | x | x
CCN1C(=O)N/C(=C/c2ccc(Sc3ccc(C)cc3)o2)C1=O | 38* | -12 | 2 | 71* | -15 | 19 | -26 | -26
CCOC(=O)C1CCCN(C(=O)Cn2nc(C)c3c(C)n(-c4ccccc4)nc3c2=O)C1 (configuration not stated) | 6 | -1 | -1 | -1 | 3 | -8 | x | x
CCOc1cc(C2C(C(=O)OC)=CN(Cc3ccc(Cl)cc3)C=C2C(=O)OC)ccc1O | 27* | 9 | 5 | 56* | 5 | 16 | -2 | -3
Cc1ccc(Oc2nc3c(C)cccn3c(=O)c2/C=C(\C#N)C(N)=O)cc1 | 22* | -4 | 1 | 46* | 10 | -10 | -9 | -12
O=C(O)CC(C(=O)NCc1ccccc1)C1CCCO1 (configuration not stated) | -6 | -4 | -5 | 27* | -4 | -3 | 2 | 1
Cc1cccc2cc3c(NC(=O)C(C)(C)C)nn(CC(C)C)c3nc12 | 36* | 3 | -4 | 35* | -6 | 19 | -29 | -36
CC(C)NC(=O)N(C)C[C@@H]1Oc2c(NC(=O)Nc3ccccc3)cccc2C(=O)N([C@H](C)CO)C[C@H]1C | 0 | x | x | 3 | x | -7 | x | x
COC(=O)c1ccc(CNC(=O)[C@@H]2CCCN2S(=O)(=O)c2ccccc2F)cc1 | 8 | x | x | 26* | x | -8 | 3 | 1
COc1ccc(NS(=O)(=O)c2cccc(C(=O)N3CCC3)c2)cc1 | -1 | -4 | -11 | 1 | -6 | 0 | x | x
Cn1c2ccccc2c(=O)c2cc(C#Cc3ccsc3)ccc21 | 39* | -3 | 9 | 40* | -2 | 22 | -30 | -36
O=C(COC(=O)Cc1cccc(F)c1)NC(=O)NC1CCCCC1 | x | x | x | x | x | 14 | x | x
COc1ccc(CCN2CC(C(=O)Nc3ccc(S(C)(=O)=O)cc3)CC2=O)cc1OC (configuration not stated) | -1 | 0 | 2 | 13 | 9 | -4 | x | x
CC1CCC(C(C)C)C(OC(=O)COC(=O)c2cc(O)ccc2N)C1 (configuration not stated) | 41* | 3 | -4 | 50* | -1 | 3 | -30 | -35
CNS(=O)(=O)c1cccc(C(=O)OCC(=O)NC2CCCC(C)C2C)c1 (configuration not stated) | -1 | x | x | 12 | x | -5 | x | x
Cc1ccc(OCc2cc(C(=O)NC3CCOC3)no2)cc1C (configuration not stated) | 1 | 8 | -9 | -4 | -7 | -3 | x | x
COc1ccc(C(=O)C2CN(c3ccccc3)CC2c2ccc(Cl)cc2)cc1 (configuration not stated) | 14 | -4 | -4 | 29* | 3 | -9 | 3 | 2
CCC/C(=C1/c2ccccc2C(=O)N1c1ccccc1)c1ccc2c(c1)OCCO2 | 5 | x | 0 | 12 | x | 14 | x | x
Cc1[nH]nc2c1C(c1c[nH]c3ccccc13)C(C#N)=C(N)O2 (configuration not stated) | 19 | 9 | 5 | 29* | 1 | -18 | 21 | 14
COc1ccc(C2CC(c3ccccc3)=NN2c2ccc(S(N)(=O)=O)cc2)cc1OC (configuration not stated) | 10 | -7 | -14 | 26* | 2 | 17 | -29 | -36
COc1ccc(-n2ncc3c2CC(C)(C)CC3NC(=O)c2cnc(C)cn2)cc1 (configuration not stated) | -1 | -4 | -2 | -7 | 4 | 9 | x | x
SMILES | procasp3 activ | GSTO1 counter | ZTA counter | proCasp7 act | EBNA-1 inh | Apaf1 inhib | PC3 dual counter | Procasp7 act
O=C(CSc1nnc(CCc2ccccc2)n1-c1ccc(Cl)cc1)NCc1ccccc1 | 14 | 5 | -5 | 4 | -7 | 24 | x | x
Cc1cc(C(=O)CSc2nnnn2C)c(C)n1-c1cccc(F)c1 | -6 | 34 | -9 | 2 | 1 | -20 | x | x
Cc1nc(N)c(C#N)c(-c2cccnc2)c1-c1ccccc1 | 8 | -2 | 3 | 0 | 13 | -4 | x | x
COc1ccc(Cl)cc1NC(=O)CN(C)C(=O)C1COc2ccccc2O1 (configuration not stated) | 11 | x | x | 5 | x | -1 | x | x
CCc1ccc(NC(=O)CSc2nnc(CNC(=O)c3cccs3)o2)cc1 | -5 | 2 | 10 | 4 | -2 | -10 | x | x
COc1cc2c(cc1OC)C1(C)N(CC2)C(C(C)=O)=NN1c1ccc(Cl)cc1 (configuration not stated) | 28* | -2 | 18 | 37* | 6 | 5 | -28 | -36
Cc1ccc(N2C(=O)Nc3ccccc3S2(=O)=O)cc1Cl | 3 | 2 | 5 | 3 | 3 | 9 | x | x
CC(=O)c1c(C)nc(C)nc1NC(=O)Cc1ccccc1 | 5 | 4 | 3 | 3 | -2 | 7 | x | x
COc1ccc(OC)c(/C=C/C(=O)Nc2cccc(S(=O)(=O)NC3=NCCCCC3)c2)c1 | 26* | x | -17 | 85* | x | 3 | 1 | 0
Nc1cccc2c1C(=O)N(CCOc1ccc(F)cc1)C2=O | -14 | 5 | 11 | -12 | 11 | 9 | x | x
N#CCNC(=O)c1nn2c(C(F)(F)F)cc(-c3ccccc3)nc2c1Br | -10 | 6 | 24 | 26* | 9 | -5 | 0 | 1
CN(C)c1nc(-c2cccs2)cc(C(F)(F)F)c1C#N | -7 | 1 | -7 | 39* | -13 | 14 | -31 | -36
NS(=O)(=O)c1ccc(N2N=C(c3ccccc3)CC2c2ccccc2Br)cc1 (configuration not stated) | 26* | x | x | 68* | x | 32 | -28 | -35

Bioassay records deposited in PubChem by several laboratories.
